# According to the EternaBench riboswitch data:
# Legend:
# MS2 coat protein [1] = assay: apparent Kd, MS2 coat protein; higher = weaker binding; RNA-MaP array; tryptophan 2.4 mM where present
# In short: (§1)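 SNAP-549-labelled MS2 coat protein, doubled from 0.7 or 1.5 nM to 3 µM, was titrated over designs transcribed by stalled E. coli RNA polymerase on Illumina sequencing-chip clusters. Titrations were run without and then with constant ligand in 100 mM Tris-HCl pH 7.5, 80 mM KCl, 4 mM MgCl2, BSA, DTT, yeast tRNA and Tween-20. The apparent Kd is the median of filtered per-cluster fits to green signal normalised to red-channel RNA signal and control-cluster median Fmax.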
# MS2 coat protein [2] = assay: apparent Kd, MS2 coat protein; higher = weaker binding; RNA-MaP array; theophylline 2 mM where present
# In short: as §1
# [3] = designed as: ON switch for tryptophan, no ligand
# [4] = ligand present: tryptophan, designed as: ON switch for tryptophan
# [5] = designed as: OFF switch for tryptophan, no ligand
# [6] = ligand present: tryptophan, designed as: OFF switch for tryptophan
# [7] = designed as: ON switch for theophylline, no ligand
# [8] = ligand present: theophylline, designed as: ON switch for theophylline
# [9] = designed as: OFF switch for theophylline, no ligand
# [10] = ligand present: theophylline, designed as: OFF switch for theophylline
Sequence,apparent Kd (MS2 coat protein [2]; [7]) [nM],apparent Kd (MS2 coat protein [2]; [9]) [nM],apparent Kd (MS2 coat protein [2]; [10]) [nM],other results
AACAUGAGGAUCACCCAUGUCCCAUGUGAACGAGGACCGGUACGGCCGCCACUCGACUGAGGCGGCACAUGAGGAUCACCCACAU,,,,apparent Kd (MS2 coat protein [1]; [3]): 170 nM; apparent Kd (MS2 coat protein [1]; [4]): 314 nM
AACAUGAGGAUCACCCAUGUGUCCUCGAAACGAGGACCGGUACGGCCGCCACUCGAAAUAAGCUGUUGACGAAAAGUCAGCAGCA,,,,apparent Kd (MS2 coat protein [1]; [5]): 281 nM; apparent Kd (MS2 coat protein [1]; [6]): 501 nM
AACAUGAGGAUCACCCAUGUGUCCUCGAAACGAGGACCGGUACGGCCGCCACUCGAAGCAUGUUGACGAAAAGUCAGCAUGCAAA,,,,apparent Kd (MS2 coat protein [1]; [5]): 318 nM; apparent Kd (MS2 coat protein [1]; [6]): 1060 nM
AACGCGGUGAUGGUAGCCGGACGCUAGGUACGAGGACCGGUACGGCCGCCACUCGGAGUCCUACGACAUGAGGAUCACCCAUGUA,,,,apparent Kd (MS2 coat protein [1]; [3]): 127 nM; apparent Kd (MS2 coat protein [1]; [4]): 67.5 nM
AAUAAUAAGGCGGCCGCCACUACACAUGAGGAUCACCCAUGUCUCGCGGGCUUGCGUUGGGAAUGUAGGACCGGGCCAAUAAUAA,,,,apparent Kd (MS2 coat protein [1]; [5]): 24.3 nM; apparent Kd (MS2 coat protein [1]; [6]): 18.3 nM
AAUAUAUAGACGGCCGCCACUGGAACCAAUACAUGAGGAUCACCCAUGUGAAAAGGAUAGGUUCACAGGACCGGGUCUUCAUGUA,,,,apparent Kd (MS2 coat protein [1]; [3]): 25.7 nM; apparent Kd (MS2 coat protein [1]; [4]): 9.99 nM
AAUUAAACAUCGGCCGCCACUUACUCAUGAGGUAACAACAUGAGGAUCACCCAUGUUUGAGGAUCAAGGACCGGGAUGUAAUUUU,,,,apparent Kd (MS2 coat protein [1]; [3]): 29.8 nM; apparent Kd (MS2 coat protein [1]; [4]): 22.2 nM
AAUUAUCAGUCGGCCGCCACUGACACAUGAGGAUCACCCAUGUAACUUGGGUUAAAUUUAAUAAACAGGACCGGGACAAAGGCUA,,,,apparent Kd (MS2 coat protein [1]; [5]): 186 nM; apparent Kd (MS2 coat protein [1]; [6]): 184 nM
AAUUUAUGGUUCUUGAUGUAGUAUCUAUUUCGAGGACCGGUACGGCCGCCACUCGUAAAUUACAUGAGGAUCACCCAUGUUAGCU,,,,apparent Kd (MS2 coat protein [1]; [5]): 24.6 nM; apparent Kd (MS2 coat protein [1]; [6]): 29.5 nM
ACAUUAGCCACGGCCGCCACUGCCUUAUGAUUAUAAGGAUUAAUGAACAUGAGGAUCACCCAUGUCAGGACCGGGUGCCUACCAU,,,,apparent Kd (MS2 coat protein [1]; [3]): 22 nM; apparent Kd (MS2 coat protein [1]; [4]): 20.7 nM
ACGUUGAAGUCGGCCGCCACUGAUUUCAUGUUCAACAUGAGGAUCACCCAUGUACCUUAUGUUAACAGGACCGGGACGUAUACGA,,,,apparent Kd (MS2 coat protein [1]; [3]): 479 nM; apparent Kd (MS2 coat protein [1]; [4]): 117 nM
CGAAUACGAAUUGAUACCAGCAUGUUAACAUGAGGAUCACCCAUGUUAAGGAUAACAUAAUGCCCUUGGCAGCAACGUAAAUUCG,19.4,,,apparent Kd (MS2 coat protein [2]; [8]): 13.4 nM
CGAUCUUUCGAAAGAAGGAUCGAGUCUGAUACCAGAGACGAAAGUCUCCCUUGGCAGCAGUGCCAACAUGAGGAUCACCCAUGUA,18.7,,,apparent Kd (MS2 coat protein [2]; [8]): 21.1 nM
GAGCUGAUGUAGAGCGAAUAUACGAGAGAUACCAGUACAGAAAUGUACCCUUGGCAGCUCAACUUUACAUGAGGAUCACCCAUGU,,13.8,15.3,
GAGGAUCAAGUAGAUACCAGCACAUGAGGAUCACCCAUGUAAUGGUGUCCCUCAAGAACGUGCCCUUGGCAGCUACUAUCAAAAU,,16.3,16.3,
GAGUUCCUGAGAGAUACCAGUGAGGCCACAUGAGGAUCACCCAUGUCCCUCACUCCGGCCCACCCUUGGCAGCUCGAAAGAUAUU,,10.9,68.1,
GAUCUGUCGGGUGAUACCAGCCUCGGCGCGUCUCGCGCUGAACAUGAGGAUCACCCAUGUGGCCCUUGGCAGCACAUGACAAAUC,574,,,apparent Kd (MS2 coat protein [2]; [8]): 44.2 nM
GAUGAACUAUUUGAUACCAGACCACAUGAGGAUCACCCAUGUGAGUUUCGUCCUUAGCCGGUCCCUUGGCAGCAAAUAGUUUAUC,,16.9,52.5,
GCAUGCGAUACCGAUACCAGCUACUCCAUGGCGCUCCACAUGAGGAUCACCCAUGUAAAUAGCCCUUGGCAGCGGUAUUGAGAUG,,22.7,315,
GGGUAAGAUCCGGAUACCAGCGAACAUGAGGAUCACCCAUGUGAAAUAAGAUAGAAUAAACGCCCUUGGCAGCCGAAAUAGAGUU,77.3,,,apparent Kd (MS2 coat protein [2]; [8]): 30.1 nM
GGGUAUGAUCCGGAUACCAGCGAACAUGAGGAUCACCCAUGUGACCUAAGAUAGGCUAAACGCCCUUGGCAGCCGAGAUUGCGUU,48.4,,,apparent Kd (MS2 coat protein [2]; [8]): 31.5 nM

Sequence,apparent Kd (MS2 coat protein [2]; [7]) [nM],apparent Kd (MS2 coat protein [2]; [9]) [nM],apparent Kd (MS2 coat protein [2]; [10]) [nM],other results
GUACAUGAGGAUCACCCAUGUGGUAGGGAUACCAGCCAGAAGAAAGGCCCUUGGCAGCUUGUAUUUAGUGUGGGUUUGUUUGUUC,,23.4,54.9,
GUAUGGAAACAUACUAGGGUAUCAUGAGAUACCAGUACAGAAAUGUACCCUUGGCAGCUCAAGCAUACAUGAGGAUCACCCAUGU,,16.4,27.1,
UAACAUGAGGAUCACCCAUGUAUAGUCGAUACCAGCUCAAGGGAGAGCCCUUGGCAGCGACACUGGUAUCCAUGGGUGUGGAUAC,82.3,,,apparent Kd (MS2 coat protein [2]; [8]): 81.3 nM
UAUAUAUAUAGGGAUACCAGCAGAGAAAACGUUUAUCCUAACAUGAGGAUCACCCAUGUAUGCCCUUGGCAGCUUUAUAUAUAUA,,22.9,31.2,
UAUAUAUAUAGUGAUACCAGCAGAGAAAACGUUUAUCCUAACAUGAGGAUCACCCAUGUAUGCCCUUGGCAGCGUUAUAUAUAUA,,24,32.4,
UAUAUAUAUAUGGAUACCAGCAGAGAAAACGUUUAUCCUAACAUGAGGAUCACCCAUGUAUGCCCUUGGCAGCUGUGUAUAUAUA,,22.2,26.8,
UCACGUGGGAAUGAUACCAGCCACAUGAGGAUCACCCAUGUGCAUGGUGUGAGCUUCACGGGCCCUUGGCAGCAUUUCAAGUCGC,,48,69.5,
UCGUGUAUAUCGGAUACCAGUGAAAACGAUACAUGAGGAUCACCCAUGUGAGUUGAUGUACACCCUUGGCAGCUGUAUAUAUCUA,19.3,,,
UCGUGUGUUUCGGAUACCAGUGUGGUCGAUACAUGAGGAUCACCCAUGUUAGAGGAGGUACACCCUUGGCAGCCGGCUGUUGCGG,108,,,apparent Kd (MS2 coat protein [2]; [8]): 51.1 nM
UGACAUUGCUCAGAUACCAGACAUGAGGAUCACCCAUGUACCAAGAAAACGUACAAUAAUGUCCCUUGGCAGCUGAGCAAUGUCU,,101,549,
UGUAACAUGAGGAUCACCCAUGUGAGUGAUACCAGAUUAGUAUUAGUCCCUUGGCAGCACAUUGGGCGAGUGUAUAGUCUAUGCG,154,,,
UGUUUGGUGCGCGAGUGUUGGAUAAUUGAUACCAGUGUAGAAGUGCGCCCUUGGCAGCGAAUCCUAACAUGAGGAUCACCCAUGU,46.1,,,apparent Kd (MS2 coat protein [2]; [8]): 57.8 nM
UUAGAUAUGACAGAUACCAGCGUGUUAUAAAACAUGAGGAUCACCCAUGUAGUGAUCGAGCGCCCUUGGCAGCUGGUGUGUUUGG,69.6,,,apparent Kd (MS2 coat protein [2]; [8]): 208 nM
UUAGAUAUGACAGAUACCAGCGUGUUGUAGAACAUGAGGAUCACCCAUGUAGUGAUCAAGCGCCCUUGGCAGCUGGUAUGUUUGG,170,,,apparent Kd (MS2 coat protein [2]; [8]): 221 nM
UUAUAUAUACAUGAGGAUCACCCAUGUGAUACCAGCCUGGAAACAGGCCCUUGGCAGCACAAAUACUCCAGAAAAUAUAAUAAAU,,26.7,199,
UUAUUUAUAAUGGAUACCAGUGCUGUGGCCCGGCAUCCUGACAUGAGGAUCACCCAUGUGUACCCUUGGCAGCUGUUAUGGGUUU,,22.6,,
UUCUACAUGAGGAUCACCCAUGUGGGUGAUACCAGCACUUUUUGGUGCCCUUGGCAGCACAUGAGAAUACCGUACGAUCGGCGAU,265,,,apparent Kd (MS2 coat protein [2]; [8]): 700 nM
UUUGAUAUGACAGAUACCAGCGUGUUGUUGAACAUGAGGAUCACCCAUGUAGUGAUCAAGCGCCCUUGGCAGCUGGUGUGUUAGG,125,,,apparent Kd (MS2 coat protein [2]; [8]): 82.7 nM
UUUUUCGCGUUUGAUACCAGCAGAGUUGUUCUGGUCUGGUACAUGAGGAUCACCCAUGUCUGCCCUUGGCAGCAAACGGGAGAAG,,11.5,14.7,
UUUUUUAUUAUGGCGUAUCGGAAAACCGAUACCAGUACAGAAAUGUACCCUUGGCAGCGGCGUUUUACAUGAGGAUCACCCAUGU,,13.9,20.1,
